# Source: ChEMBL document CHEMBL1152785, “Synthesis and biological evaluation of a series of novel inhibitor of Nek2/Hec1 analogues” (J Med Chem, 2009)
# Calls of active or inactive are those of the source. No cut-off for these calls is given here.
# Molecular target: T1, Kinetochore protein NDC80 homolog (Homo sapiens) (UniProt O14777)
# T1 sequence (whole entry): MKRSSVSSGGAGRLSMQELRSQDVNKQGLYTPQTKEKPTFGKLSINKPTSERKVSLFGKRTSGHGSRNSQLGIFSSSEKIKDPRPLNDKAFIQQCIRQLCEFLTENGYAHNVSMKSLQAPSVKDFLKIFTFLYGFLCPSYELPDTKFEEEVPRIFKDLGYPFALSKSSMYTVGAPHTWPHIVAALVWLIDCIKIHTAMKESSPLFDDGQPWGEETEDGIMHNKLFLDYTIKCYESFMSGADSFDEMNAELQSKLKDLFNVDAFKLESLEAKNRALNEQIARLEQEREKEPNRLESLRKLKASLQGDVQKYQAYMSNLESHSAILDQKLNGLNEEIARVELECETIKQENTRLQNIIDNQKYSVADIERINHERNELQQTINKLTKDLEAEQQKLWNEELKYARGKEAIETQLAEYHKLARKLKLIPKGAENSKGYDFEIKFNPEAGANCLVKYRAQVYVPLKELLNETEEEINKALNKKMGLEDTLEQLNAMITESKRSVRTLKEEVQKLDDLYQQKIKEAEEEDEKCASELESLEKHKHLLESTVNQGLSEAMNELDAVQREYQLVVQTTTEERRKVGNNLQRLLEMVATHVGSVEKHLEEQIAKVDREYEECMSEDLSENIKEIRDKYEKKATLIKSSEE
# Experiment: Inhibition of Hec1/Nek2 complex in human Hela cells assessed as mitotic abnormality with multipolar spindle configuration at 3.75 uM after 24 hrs by immuno-fluorescent staining
# Conditions: not given
row,Activity,Structure (SMILES)
1,Active,Cc1cc(C)c(-c2csc(NC(=O)c3ccccc3)n2)c(C)c1
2,Active,Cc1cc(C)c(-c2csc(NC(=O)N3CCOCC3)n2)c(C)c1

# Molecular target: T1, Kinetochore protein NDC80 homolog (Homo sapiens)
# Experiment: Inhibition of Hec1/Nek2 complex in human Hela cells assessed as mitotic abnormality with multipolar spindle configuration at 3.75 uM after 24 hrs by immuno-fluorescent staining
# Format: cell-based
# Conditions: not given
# Summary of the method: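 HeLa cells were treated with compound at 3.75 μM or buffer mock for 24 h. Cells were immunostained for α-tubulin and γ-tubulin with DAPI for DNA. Mitotic cells were examined for spindle pole number, i.e. multipolar spindles.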
row,Activity,Structure (SMILES)
1,Active,Cc1cc(C)c(-c2csc(NC(=O)c3ccccc3)n2)c(C)c1
2,Active,Cc1cc(C)c(-c2csc(NC(=O)N3CCOCC3)n2)c(C)c1

# Test system: MDA-MB-231
# Experiment: Cytotoxicity against human MDA-MB-231 cells after 4 days XTT assay
# Format: functional, cell-based
# Conditions: MDA-MB-231, 96 h
# Summary of the method: (§1)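 XTT assay with four-day drug treatment. Cells were plated one day before dosing and drug was added on day 2. XTT was read on day 5 after drug addition by absorbance at 595 nm. Absorbance was converted to percent survival against mock-treated cells to give dose-dependent cytotoxicity. Triplicate sets. HeLa, MDA-MB231 and MDA-MB468 were maintained in DMEM with 10% FBS.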
row,Structure (SMILES),IC50 [µM]
1,COc1ccc(C(=O)N(C)c2nc(-c3c(C)cc(C)cc3C)cs2)c(OC)c1,10.6
2,Cc1ccc(-c2csc(N)n2)c(C)c1,> 40
3,Cc1ccc(-c2csc(NS(=O)(=O)c3ccccc3)n2)c(C)c1,> 40
4,COc1ccccc1C(=O)Nc1nc(-c2c(C)cc(C)cc2C)cs1,> 40
5,COc1ccc(C(=O)/N=c2\scc(-c3c(C)cc(C)cc3C)n2C)c(OC)c1,22.1
6,Cc1ccc(-c2csc(NC(=O)N3CCOCC3)n2)c(C)c1,5.8
7,Cc1cc(C)c(-c2csc(NC(=O)c3ccccc3)n2)c(C)c1,1.7
8,Cc1cc(C)c(-c2csc(NC(=O)N3CCOCC3)n2)c(C)c1,1.6

# Test system: HeLa
# Experiment: Cell cycle arrest in human HeLa cells assessed as accumulation at subG1 phase at 2.5 uM after 72 hrs by FACS analysis
# Format: functional
# Conditions: not given
# Summary of the method: (§2)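 HeLa cells were treated with compound at 2.5 μM, with buffer as mock control. Phase contrast images were taken at various time points to assess dying-cell morphology such as membrane bubbling. Cell cycle profiling was done by FACS at 72 h.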
row,Structure (SMILES),Activity [%]
1,Cc1ccc(-c2csc(NS(=O)(=O)c3ccccc3)n2)c(C)c1,2.9
2,Cc1cc(C)c(-c2csc(NC(=O)c3ccccc3)n2)c(C)c1,19.9
3,Cc1cc(C)c(-c2csc(NC(=O)N3CCOCC3)n2)c(C)c1,20.1

# Molecular target: T1, Kinetochore protein NDC80 homolog (Homo sapiens)
# Experiment: Binding affinity to Hec1 in human HeLa cell extract by affinity pulldown assay
# Format: cell-free
# Conditions: not given
# Summary of the method: (§3)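 Compounds were conjugated to affi-gel matrix. HeLa cell extract was incubated with control or compound-conjugated matrices and the precipitates were washed thoroughly. Bound proteins were resolved by SDS-PAGE and Western blotted for Hec1 and Nek2. Whole cell extract served as input, in duplicates.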
row,Activity,Structure (SMILES)
1,inactive,Cc1ccc(-c2csc(NS(=O)(=O)c3ccccc3)n2)c(C)c1
2,Active,Cc1cc(C)c(-c2csc(NC(=O)c3ccccc3)n2)c(C)c1

# Test system: HeLa
# Experiment: Anticancer activity against human HeLa cells assessed as reduction of Nek2 level at 6.25 uM by Western blot assay
# Format: functional, cell-based
# Conditions: not given
# Summary of the method: (§4)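 HeLa cells in DMEM with 10% FBS were treated with compound at 6.25 μM and harvested at various time points. Extracts were run on SDS-PAGE and Western blotted for Nek2 and Hec1, with p84 (nuclear matrix protein) as loading control. Nek2 level was followed over time after treatment.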
row,Structure (SMILES),Activity
1,Cc1cc(C)c(-c2csc(NC(=O)c3ccccc3)n2)c(C)c1,Active
2,Cc1cc(C)c(-c2csc(NC(=O)N3CCOCC3)n2)c(C)c1,Active

# Test system: K562
# Experiment: Cytotoxicity against human K562 cells after 4 days by XTT assay
# Format: functional, cell-based
# Conditions: K562, 96 h
row,Structure (SMILES),IC50 [µM]
1,COc1ccc(C(=O)N(C)c2nc(-c3c(C)cc(C)cc3C)cs2)c(OC)c1,15.5
2,Cc1ccc(-c2csc(N)n2)c(C)c1,> 40
3,Cc1ccc(-c2csc(NS(=O)(=O)c3ccccc3)n2)c(C)c1,> 40
4,COc1ccccc1C(=O)Nc1nc(-c2c(C)cc(C)cc2C)cs1,> 40
5,COc1ccc(C(=O)/N=c2\scc(-c3c(C)cc(C)cc3C)n2C)c(OC)c1,23.7
6,Cc1ccc(-c2csc(NC(=O)N3CCOCC3)n2)c(C)c1,4.2
7,Cc1cc(C)c(-c2csc(NC(=O)c3ccccc3)n2)c(C)c1,2.5
8,Cc1cc(C)c(-c2csc(NC(=O)N3CCOCC3)n2)c(C)c1,3.8

# Test system: HeLa
# Experiment: Induction of apoptosis in human HeLa cells assessed as morphological changes with membrane bubbling at 2.5 uM
# Format: functional, cell-based
# Conditions: not given
# Summary of the method: as §2
row,Structure (SMILES),Activity
1,Cc1cc(C)c(-c2csc(NC(=O)c3ccccc3)n2)c(C)c1,Active
2,Cc1cc(C)c(-c2csc(NC(=O)N3CCOCC3)n2)c(C)c1,Active

# Test system: HeLa
# Experiment: Anticancer activity against human HeLa cells expressing H2B-GFP assessed as increase in rate of chromosome misalignment at 2.5 uM after 24 hrs
# Format: functional, cell-based
# Conditions: not given
# Summary of the method: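 HeLa cells expressing the chromosome marker H2B-GFP were treated with compound at 2.5 μM. The incidence of metaphase chromosome alignment was scored. Triplicate sets were measured to give averages and deviations.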
row,Structure (SMILES),Activity
1,Cc1cc(C)c(-c2csc(NC(=O)c3ccccc3)n2)c(C)c1,Active
2,Cc1cc(C)c(-c2csc(NC(=O)N3CCOCC3)n2)c(C)c1,Active

# Molecular target: T2, Serine/threonine-protein kinase Nek2 (Homo sapiens) (UniProt P51955)
# T2 sequence (whole entry): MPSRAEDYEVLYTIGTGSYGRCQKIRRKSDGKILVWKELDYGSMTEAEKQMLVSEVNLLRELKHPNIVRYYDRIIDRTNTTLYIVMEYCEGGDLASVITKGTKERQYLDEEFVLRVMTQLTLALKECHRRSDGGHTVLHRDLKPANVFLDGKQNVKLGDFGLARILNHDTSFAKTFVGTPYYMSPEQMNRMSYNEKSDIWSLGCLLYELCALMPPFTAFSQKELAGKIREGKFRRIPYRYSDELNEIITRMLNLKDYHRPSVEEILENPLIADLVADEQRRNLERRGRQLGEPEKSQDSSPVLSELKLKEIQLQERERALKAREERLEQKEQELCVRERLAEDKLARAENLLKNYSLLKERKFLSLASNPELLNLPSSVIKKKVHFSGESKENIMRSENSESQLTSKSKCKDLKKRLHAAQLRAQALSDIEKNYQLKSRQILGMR
# Experiment: Binding affinity to NeK2 in human HeLa cell extract by affinity pulldown assay
# Format: cell-free
# Conditions: not given
# Summary of the method: as §3
row,Activity,Structure (SMILES)
1,inactive,Cc1cc(C)c(-c2csc(NC(=O)c3ccccc3)n2)c(C)c1
2,inactive,Cc1cc(C)c(-c2csc(NC(=O)N3CCOCC3)n2)c(C)c1

# Test system: HeLa
# Experiment: Anticancer activity against human HeLa cells assessed as reduction of Nek2 level at 6.25 uM after 8 to 11 hrs by Western blot assay
# Format: functional
# Parameters: scale not given: the % may be the effect or the level left
# Conditions: not given
# Summary of the method: as §4
row,Structure (SMILES),Activity [%]
1,Cc1cc(C)c(-c2csc(NC(=O)c3ccccc3)n2)c(C)c1,50
2,Cc1cc(C)c(-c2csc(NC(=O)N3CCOCC3)n2)c(C)c1,50

# Test system: HeLa
# Experiment: Cytotoxicity against human HeLa cells after 4 days by XTT assay
# Format: functional, cell-based
# Conditions: 96 h
# Summary of the method: as §1
row,Structure (SMILES),IC50 [µM]
1,COc1ccc(C(=O)N(C)c2nc(-c3c(C)cc(C)cc3C)cs2)c(OC)c1,> 40
2,Cc1ccc(-c2csc(N)n2)c(C)c1,> 40
3,Cc1ccc(-c2csc(NS(=O)(=O)c3ccccc3)n2)c(C)c1,> 40
4,COc1ccccc1C(=O)Nc1nc(-c2c(C)cc(C)cc2C)cs1,> 40
5,COc1ccc(C(=O)/N=c2\scc(-c3c(C)cc(C)cc3C)n2C)c(OC)c1,22
6,Cc1ccc(-c2csc(NC(=O)N3CCOCC3)n2)c(C)c1,4.7
7,Cc1cc(C)c(-c2csc(NC(=O)c3ccccc3)n2)c(C)c1,2.4
8,Cc1cc(C)c(-c2csc(NC(=O)N3CCOCC3)n2)c(C)c1,2.5

# Test system: MDA-MB-468
# Experiment: Cytotoxicity against human MDA-MB-468 cells after 4 days by XTT assay
# Format: functional, cell-based
# Conditions: MDA-MB-468, 96 h
# Summary of the method: as §1
row,Structure (SMILES),IC50 [µM]
1,COc1ccc(C(=O)N(C)c2nc(-c3c(C)cc(C)cc3C)cs2)c(OC)c1,18.7
2,Cc1ccc(-c2csc(N)n2)c(C)c1,> 40
3,Cc1ccc(-c2csc(NS(=O)(=O)c3ccccc3)n2)c(C)c1,> 40
4,COc1ccccc1C(=O)Nc1nc(-c2c(C)cc(C)cc2C)cs1,> 40
5,COc1ccc(C(=O)/N=c2\scc(-c3c(C)cc(C)cc3C)n2C)c(OC)c1,21
6,Cc1ccc(-c2csc(NC(=O)N3CCOCC3)n2)c(C)c1,4
7,Cc1cc(C)c(-c2csc(NC(=O)c3ccccc3)n2)c(C)c1,2.1
8,Cc1cc(C)c(-c2csc(NC(=O)N3CCOCC3)n2)c(C)c1,4.2

# Test system: HeLa
# Experiment: Anticancer activity against human HeLa cells assessed as reduction of Nek2 level at 25 uM by Western blot assay
# Format: functional, cell-based
# Conditions: not given
row,Structure (SMILES),Activity
1,Cc1ccc(-c2csc(NS(=O)(=O)c3ccccc3)n2)c(C)c1,inactive
